Measurements from ChEMBL document CHEMBL4689842, “EUbOPEN Chemogenomics Library wave 1” (2021).

Tested on: HEK-293T
Experiment: Multiplex assay against HEK293T;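 as to Population Tubulin-Different-Phenotype (%): share of the cells with healthy nuclei that show this phenotype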
Assay type: toxicity, cell-based
Conditions: human
Summary of the method: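 Per cents of healthy-nucleus cells form the tubulin, mitochondrial-mass and membrane-permeability phenotype values. Live cells were stained at seeding with Hoechst33342, BioTracker Green Microtubule Cytoskeleton Dye, MitoTracker Red and Annexin V Alexa Fluor 680. After compound addition they were imaged on a CQ1 microscope at 37°C and 5% CO2, and CellPathfinder machine-learning gating split them into Hoechst high-intensity objects or normal cells, normal cells into healthy, pyknosed or fragmented nuclei, and pyknosed cells into mitotic or apoptotic.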

[1] = 12 h, 1 µM, compound concentration 1 uM, replicate 1
[2] = 12 h, 1 µM, compound concentration 1 uM, replicate 2
[3] = 12 h, 10 µM, compound concentration 10 uM, replicate 1
[4] = 12 h, 10 µM, compound concentration 10 uM, replicate 2
[5] = 24 h, 1 µM, compound concentration 1 uM, replicate 1
[6] = 24 h, 1 µM, compound concentration 1 uM, replicate 2
[7] = 24 h, 10 µM, compound concentration 10 uM, replicate 1
[8] = 24 h, 10 µM, compound concentration 10 uM, replicate 2
[9] = 48 h, 1 µM, compound concentration 1 uM, replicate 1
[10] = 48 h, 1 µM, compound concentration 1 uM, replicate 2
[11] = 48 h, 10 µM, compound concentration 10 uM, replicate 1
[12] = 48 h, 10 µM, compound concentration 10 uM, replicate 2

Structure (SMILES): CC[C@H](C)C(=O)O[C@H]1C[C@@H](C)C=C2C=C[C@H](C)[C@H](CC[C@@H]3C[C@@H](O)CC(=O)O3)[C@H]21 [LOVASTATIN]
- Population Apoptotic (%) [1]: 48%
- Population Fragmented Nuclei (%) [1]: 22%
- Population Healthy Nuclei (%) [1]: 16%
- Population Hoechst High Intensity Objects (%) [1]: 14%
- Population Mitochondria Different-Phenotype (%) [1]: 68%
- Population Mitotic Cells (%) [1]: 51%
- Population Normal (%) [1]: 85%
- Population Pyknosed Nuclei (%) [1]: 60%
- Population Tubulin-Different-Phenotype (%) [1]: 28%
- Total Cell Count [1]: 174
- Population Apoptotic (%) [2]: 7%
- Population Fragmented Nuclei (%) [2]: 4%
- Population Healthy Nuclei (%) [2]: 44%
- Population Hoechst High Intensity Objects (%) [2]: 4%
- Population Membrane Permeable-Phenotype (%) [2]: 4%
- Population Mitochondria Different-Phenotype (%) [2]: 11%
- Population Mitotic Cells (%) [2]: 92%
- Population Normal (%) [2]: 95%
- Population Pyknosed Nuclei (%) [2]: 50%
- Population Tubulin-Different-Phenotype (%) [2]: 9%
- Total Cell Count [2]: 227
- Population Apoptotic (%) [3]: 47%
- Population Fragmented Nuclei (%) [3]: 8%
- Population Healthy Nuclei (%) [3]: 33%
- Population Hoechst High Intensity Objects (%) [3]: 14%
- Population Membrane Permeable-Phenotype (%) [3]: 1%
- Population Mitochondria Different-Phenotype (%) [3]: 89%
- Population Mitotic Cells (%) [3]: 52%
- Population Normal (%) [3]: 85%
- Population Pyknosed Nuclei (%) [3]: 57%
- Population Tubulin-Different-Phenotype (%) [3]: 39%
- Total Cell Count [3]: 341
- Population Apoptotic (%) [4]: 10%
- Population Fragmented Nuclei (%) [4]: 5%
- Population Healthy Nuclei (%) [4]: 45%
- Population Hoechst High Intensity Objects (%) [4]: 3%
- Population Membrane Permeable-Phenotype (%) [4]: 4%
- Population Mitochondria Different-Phenotype (%) [4]: 21%
- Population Mitotic Cells (%) [4]: 89%
- Population Normal (%) [4]: 96%
- Population Pyknosed Nuclei (%) [4]: 49%
- Population Tubulin-Different-Phenotype (%) [4]: 16%
- Total Cell Count [4]: 266
- Population Apoptotic (%) [5]: 50%
- Population Fragmented Nuclei (%) [5]: 30%
- Population Healthy Nuclei (%) [5]: 16%
- Population Hoechst High Intensity Objects (%) [5]: 19%
- Population Membrane Permeable-Phenotype (%) [5]: 4%
- Population Mitochondria Different-Phenotype (%) [5]: 52%
- Population Mitotic Cells (%) [5]: 50%
- Population Normal (%) [5]: 80%
- Population Pyknosed Nuclei (%) [5]: 52%
- Population Tubulin-Different-Phenotype (%) [5]: 32%
- Total Cell Count [5]: 192
- Population Apoptotic (%) [6]: 8%
- Population Fragmented Nuclei (%) [6]: 3%
- Population Healthy Nuclei (%) [6]: 65%
- Population Hoechst High Intensity Objects (%) [6]: 3%
- Population Membrane Permeable-Phenotype (%) [6]: 6%
- Population Mitochondria Different-Phenotype (%) [6]: 13%
- Population Mitotic Cells (%) [6]: 91%
- Population Normal (%) [6]: 96%
- Population Pyknosed Nuclei (%) [6]: 30%
- Population Tubulin-Different-Phenotype (%) [6]: 20%
- Total Cell Count [6]: 287
- Population Apoptotic (%) [7]: 38%
- Population Fragmented Nuclei (%) [7]: 12%
- Population Healthy Nuclei (%) [7]: 37%
- Population Hoechst High Intensity Objects (%) [7]: 17%
- Population Membrane Permeable-Phenotype (%) [7]: 1%
- Population Mitochondria Different-Phenotype (%) [7]: 73%
- Population Mitotic Cells (%) [7]: 61%
- Population Normal (%) [7]: 82%
- Population Pyknosed Nuclei (%) [7]: 50%
- Population Tubulin-Different-Phenotype (%) [7]: 37%
- Total Cell Count [7]: 349
- Population Apoptotic (%) [8]: 14%
- Population Fragmented Nuclei (%) [8]: 4%
- Population Healthy Nuclei (%) [8]: 57%
- Population Hoechst High Intensity Objects (%) [8]: 4%
- Population Membrane Permeable-Phenotype (%) [8]: 6%
- Population Mitochondria Different-Phenotype (%) [8]: 17%
- Population Mitotic Cells (%) [8]: 85%
- Population Normal (%) [8]: 95%
- Population Pyknosed Nuclei (%) [8]: 37%
- Population Tubulin-Different-Phenotype (%) [8]: 20%
- Total Cell Count [8]: 320
- Population Apoptotic (%) [9]: 49%
- Population Fragmented Nuclei (%) [9]: 29%
- Population Healthy Nuclei (%) [9]: 28%
- Population Hoechst High Intensity Objects (%) [9]: 15%
- Population Membrane Permeable-Phenotype (%) [9]: 2%
- Population Mitochondria Different-Phenotype (%) [9]: 42%
- Population Mitotic Cells (%) [9]: 50%
- Population Normal (%) [9]: 84%
- Population Pyknosed Nuclei (%) [9]: 41%
- Population Tubulin-Different-Phenotype (%) [9]: 40%
- Total Cell Count [9]: 205
- Population Apoptotic (%) [10]: 3%
- Population Fragmented Nuclei (%) [10]: 6%
- Population Healthy Nuclei (%) [10]: 81%
- Population Hoechst High Intensity Objects (%) [10]: 3%
- Population Membrane Permeable-Phenotype (%) [10]: 7%
- Population Mitochondria Different-Phenotype (%) [10]: 4%
- Population Mitotic Cells (%) [10]: 96%
- Population Normal (%) [10]: 96%
- Population Pyknosed Nuclei (%) [10]: 11%
- Population Tubulin-Different-Phenotype (%) [10]: 20%
- Total Cell Count [10]: 588
- Population Apoptotic (%) [11]: 42%
- Population Fragmented Nuclei (%) [11]: 17%
- Population Healthy Nuclei (%) [11]: 37%
- Population Hoechst High Intensity Objects (%) [11]: 19%
- Population Membrane Permeable-Phenotype (%) [11]: 2%
- Population Mitochondria Different-Phenotype (%) [11]: 46%
- Population Mitotic Cells (%) [11]: 57%
- Population Normal (%) [11]: 80%
- Population Pyknosed Nuclei (%) [11]: 45%
- Population Tubulin-Different-Phenotype (%) [11]: 39%
- Total Cell Count [11]: 384
- Population Apoptotic (%) [12]: 8%
- Population Fragmented Nuclei (%) [12]: 5%
- Population Healthy Nuclei (%) [12]: 72%
- Population Hoechst High Intensity Objects (%) [12]: 4%
- Population Membrane Permeable-Phenotype (%) [12]: 6%
- Population Mitochondria Different-Phenotype (%) [12]: 5%
- Population Mitotic Cells (%) [12]: 91%
- Population Normal (%) [12]: 95%
- Population Pyknosed Nuclei (%) [12]: 21%
- Population Tubulin-Different-Phenotype (%) [12]: 24%
- Total Cell Count [12]: 484
